Compound activity: PubChem BioAssay, The Scripps Research Institute Molecular Screening Center
ABHD4 inh: ABHD4 (mouse) inhibition, primary FP screen | Q8VD66 | purified mABHD4, FP-Rh probe fluorescence polarization | inhibition, % at 8.92 µM | 0.54% of 370,000 active;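 active = inhibition exceeding the mean over every tested compound plus 3 SD, cut at about 30% in these data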;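 also: 0% = plate median of compound wells and 100% = S159A mutant with DMSO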
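Assay system: mouse ABHD4 enzyme, wild type / Also added: fluorescent activity-based probe FP-Rh / Doses: single nominal dose of 8.92 µM, 0.89% DMSO final / Timing: 45 min compound pre-incubation plus 60 min probe step, 25 °C / Signal: FP readout, ex 525 nm / em 598 nm / Control set: S159A mutant/DMSO as 100%, compound-well median as 0%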
rCAG RNA binder: r(CAG) repeat RNA binding; TO-PRO-1 dye displacement fluorescence; 1.3% of 370,000 active; inhibition, % at 3 µM;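 active = inhibition above the plate cutoff, the mean of all test compounds on that plate plus 3 SD, cut at about 35% in these data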;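 also: 0% = DMSO alone and 100% = 100 µM mitoxantrone as full dye displacement; higher means more dye released from RNA so lower well fluorescence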
TCR-CD3 inh: inhibitors of human TCR-CD3 interaction | TAMRA-labeled TCR probe fluorescence, biochemical | inhibition, % at 9.4 µM | 0.37% of 360,000 active; in the data active = inhibition above about 19%;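 also: recombinant mutant TCR 2C K166C tagged with TAMRA read by polarization; 0% = receptor in buffer alone and 100% = receptor with positive control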
PRMT1 inh: inhibitors of human PRMT1; recombinant PRMT1, activity-based probe fluorescence polarization; 1.3% of 370,000 active; AID 652257; inhibition, % at 2.79 µM;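 active = inhibition above about 21% made by adding two undisclosed values, limit read from the data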
Target sequence (Q99873 whole entry, looked up): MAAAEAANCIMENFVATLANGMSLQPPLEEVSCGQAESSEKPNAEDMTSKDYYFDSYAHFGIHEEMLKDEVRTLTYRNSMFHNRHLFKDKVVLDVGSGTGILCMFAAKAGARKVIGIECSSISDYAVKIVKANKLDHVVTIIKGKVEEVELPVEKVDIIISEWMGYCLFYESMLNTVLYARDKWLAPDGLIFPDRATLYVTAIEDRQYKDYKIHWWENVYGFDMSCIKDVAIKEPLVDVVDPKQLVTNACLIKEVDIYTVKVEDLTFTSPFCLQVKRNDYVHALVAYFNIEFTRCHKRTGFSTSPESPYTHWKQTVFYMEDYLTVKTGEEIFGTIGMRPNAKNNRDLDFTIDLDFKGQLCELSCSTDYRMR
SIAE primary: human SIAE inhibition, primary screen; Q9HAT2; SIAE FP-Rh probe binding, fluorescence polarization; inhibition, % at 9.66 µM; 0.69% of 370,000 active; AID 1053197;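 active = inhibition above a cutoff: mean of compounds within the control limits plus 3 SD of those, cut at about 17% in these data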;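 also: 0% = plate median of compound wells and 100% = probe without SIAE protein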
PRMT1 inh conf: confirmation of human PRMT1 inhibitors; inhibition, % at 2.79 µM; AID 687036; 42% of 3,300 active; recombinant His-PRMT1, activity-based probe fluorescence polarization; shares compounds with PRMT1 inh;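 active = mean inhibition across replicates above the hit cutoff derived for the earlier primary screen, cut at about 22% in these data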
* = called active by the depositor; / = no result given. Rows were chosen to be rich in hits. Some 3.3% of all compounds tested hit in one or more screens of this group.

SMILES	ABHD4 inh	rCAG RNA binder	TCR-CD3 inh	PRMT1 inh	SIAE primary	PRMT1 inh conf
Cc1ccc(NC(=O)C2C3C=CC(O3)C2C(=O)O)c(C)c1 (stereo unspecified)	3	1	-2	37*	-5	5
O=C(CSc1nnc(-c2cccc(S(=O)(=O)N3CCCC3)c2)n1-c1ccccc1)Nc1ccc(C(=O)O)cc1	-8	9	-3	-1	-2	/
CC(=O)Nc1ccc(SCC(=O)N(CCC#N)c2ccc(C)cc2)cc1	-6	0	-10	39*	-8	16
CCOC(=O)c1sc(NC(=S)NC(=O)c2ccco2)nc1C	-2	8	-5	4	-6	/
Cc1ccc(NC2=C/C(=N/S(=O)(=O)c3cccs3)c3ccccc3C2=O)cc1	16	18	10	-4	11	/
Cc1cc2c(cc1C)/C(=C\C(N)=O)NC(C)(C)C2	-4	-6	-1	26*	5	34*
CN(C)c1cc(Nc2ccc(O)cc2)c([N+](=O)[O-])c2nonc12	2	-1	4	-3	6	/
COc1ccc(NC(=O)Nc2ccc(OCc3ccccc3)cc2)cn1	8	-8	3	26*	5	12
Cc1nn(-c2ccccc2)c2sc(C(=O)NCc3ccc(F)cc3)cc12	-63	8	/	-2	-60	/
Cn1cnnc1SCc1ccc(-c2ccc(Br)cc2)o1	7	6	-2	30*	3	3
Cc1cccc(NC(=O)C(NS(=O)(=O)c2ccc3c(c2)CCC(=O)N3)c2ccccc2)n1 (stereo unspecified)	6	1	-1	47*	6	48*
CCN=C(NCC)SC1CC(=O)N(CCc2ccccc2)C1=O (stereo unspecified)	-4	-5	6	35*	-13	-1
O=C1Nc2ccccc2/C1=C/c1ccccc1F	-5	0	3	1	-5	/
COc1ccccc1CN(C)C(=O)c1ccc2c(c1)NC(=O)CS2	2	3	-2	2	1	/
COc1ccc2ccccc2c1/C=N/NC(=O)c1cccc(Br)c1	-3	17	-3	2	-11	/
O=C(O)COc1ccccc1/C=N/NC(=O)Cc1ccccc1	-2	-3	3	-1	1	/
COC(=O)C1=C(C)N(Cc2ccc(C)cc2)C(=O)/C1=C\c1cc(OC)c(OC)c(OC)c1	-3	4	6	-1	4	/
COc1ccccc1/C=C1/SC(=S)N(CCC(=O)Nc2cccnc2)C1=O	-13	8	6	-1	-8	/
CCNC(=O)C1(C)CCN(C(=O)c2cccc(Cl)c2)C1 (stereo unspecified)	-6	2	-3	-2	-1	/
Cc1nnc(SCC2=C(C(=O)O)N3C(=O)C(NC(=O)COc4ccccc4)C3SC2)s1 (stereo unspecified)	10	21	-1	38*	5	69*
CC1CCCN(C(=O)c2nn(C)c3c2CSc2ccccc2-3)C1 (stereo unspecified)	3	1	-13	31*	4	37*
Cc1ccc(C(=O)Nc2ccc(Cl)cc2C(F)(F)F)c(Cl)c1	-1	-3	10	-2	1	/
COc1ccc(S(=O)(=O)c2c(N)n(Cc3ccco3)c3nc4ccccc4nc23)cc1	-13	29	-7	28*	-8	18
CCOC(=O)C1=C(C)NC(C)=C(C(=O)OCC)C1C(=O)OCC(=O)NCc1ccc(F)cc1	-4	-2	4	0	0	/
O=c1[nH]c2ccc(Cl)cc2c(-c2ccccc2)c1SC(=S)N1CCOCC1	6	3	7	27*	-9	16
SMILES	ABHD4 inh	rCAG RNA binder	TCR-CD3 inh	PRMT1 inh	SIAE primary	PRMT1 inh conf
C=CCNc1nc2ccccc2nc1NS(=O)(=O)c1ccc(F)cc1	11	21	0	-1	4	/
CCOC(=O)C1CCCN(C2CC(=O)N(c3cccc(C(F)(F)F)c3)C2=O)C1 (stereo unspecified)	5	-2	-2	26*	1	25*
COCOc1cccc(CN2CCC2(C)C(=O)Nc2ccc(C)cc2)c1 (stereo unspecified)	-6	1	-1	-5	-5	/
C/C=C\C=C/C(=O)Nc1cccc(C2=NOC3(C2)C[C@@H](C(N)=O)N(C(=O)CCCCC)C3)c1 (stereo partly specified)	-6	3	8	25*	-8	65*
CCCC1CCC2(CCCN2CCOC(=O)Nc2cccc(Cl)c2)CC1 (stereo unspecified)	7	/	/	-2	1	/
Cc1nnc(SCC2=C(C(=O)O)N3C(=O)C(NC(=O)c4cc(F)c(F)cc4Cl)C3SC2)s1 (stereo unspecified)	3	9	-6	34*	1	17
COCCn1c(=NC(=O)c2ccc(S(=O)(=O)N3CCc4ccccc4C3)cc2)sc2cc(S(N)(=O)=O)ccc21	-104	34	14	1	-94	/
COC(=O)C1CSc2[nH]c(=O)sc2C1c1ccccc1 (stereo unspecified)	6	-9	0	46*	6	26*
CCOC(=O)N1CCN(C(=O)C[C@H]2C[C@@]3(C(=O)OC)C(=C[C@H](C(C)C)O[C@@H]3C3CC3)N(CCc3ccc(OC)c(OC)c3)C2=O)CC1	1	2	/	-3	-1	/
CCOC(=O)C1CCCN(S(=O)(=O)c2cc3c(cc2Cl)NC(=O)CO3)C1 (stereo unspecified)	-5	4	-15	34*	0	8
CC(C)n1c(=S)[nH]c2c1c(=O)[nH]c(=O)n2C	4	0	0	45*	7	47*
CC(C)c1cc(C(C)C)c(S(=O)(=O)N2CCC(C(=O)NCC3COCCO3)CC2)c(C(C)C)c1 (stereo unspecified)	-6	4	/	1	-1	/
Nn1c(SCC(=O)Nc2cccc3ccccc23)nnc1-c1cc(-c2ccc(Cl)cc2)n[nH]1	4	13	/	-7	0	/
COc1ccc(Cn2c(NC(=O)c3ccccc3)nc(Cc3ccccc3)c2-c2ccccc2)cc1	8	7	/	-3	2	/
CCOC(=O)c1c(S(=O)(=O)N2CCN(C)CC2)c(C)n(C)c1C	-3	-2	1	-3	-5	/
COc1cccc(Cn2cnc(-c3ccccc3OC)c2-c2ccco2)c1	1	11	-6	32*	-6	5
Cc1cc(C)cc(N2C(=O)CC(Sc3ccccc3C(=O)O)C2=O)c1 (stereo unspecified)	6	-1	-1	49*	-2	18
Cc1snc(SCC(=O)c2ccc([N+](=O)[O-])cc2)c1C#N	16	17	4	47*	11	53*
COC(=O)[C@]12C[C@H](CC(=O)N3CCOCC3)C(=O)N(Cc3ccco3)C1=C[C@H](C(C)C)O[C@@H]2C1CC1	1	-2	/	-1	5	/
O=C(O)c1ccccc1SC1CC(=O)N(c2ccc3c(c2)OCO3)C1=O (stereo unspecified)	10	5	-1	56*	2	30*
